Lung fibro prol: blocks proliferation of human lung fibroblasts | LL 47 human lung fibroblast viability, ATP luminescence; hits give low values | viability, % at 10 µM | hit rate 1.1% among 85,000;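 active = viability at or below 50% in the single dose screen; inactive = viability above 50%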;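 note: compound exposure lasted 72 h before the ATP readout; 100% = median luminescence of untreated cell-only wells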
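Material: human LL 47 lung fibroblast cells; quantity: 1,150 cells/well; medium: IMEM plus 15% FBS; doses: 0.1% DMSO in all compound wells; timing: overnight attachment after seeding, then 72 h compound exposure at 37 °C; detection: CellTiter-Glo luminescence; measure: % viability of median cell-only signal; controls: cell-only wells, no compound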
Jurkat tox 60K: reduces viability or proliferation of Jurkat cells | Jurkat E6.1 viability, ATP luminescence, 48 h | inhibition, % at 4 µM | hit rate 1.2% among 56,000 | AID 463;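 active = inhibition above the mean inhibition of all tested compounds plus 3 SD, cut at about 28% in these data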
tolC growth inh: growth inhibitors of E. coli BW25113 tolC mutant | OD615 | growth inhibition, % at 10 µM (by protocol) | hit rate 2.2% among 65,000 | AID 573;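 active = growth inhibition at or above a cutoff equal to the mean over every tested compound plus 3 SD, cut at about 60% in these data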;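 note: growth measured after 20 h incubation at 37 °C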
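Doses: one dose of 10 µM final / Material: E. coli BW25113 ΔtolC::kan, tolC deletion mutant strain / Buffer or medium: LB with kanamycin 50 µg/mL / Evaluation: percent growth inhibition / Detection: optical density read at 615 nm / Incubation: 37 °C, 20 h exposure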
H69AR inhibit: blocks growth of human H69AR lung tumor cells; H69AR lung tumor viability, ATP luminescence, 72 h; hits give low values; viability, % at 10 µM; hit rate 6% among 85,000; AID 598;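 active = viability at or below 40%; inactive = viability above 40%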;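 note: multidrug resistant small cell line overexpressing MRP-1 efflux transporter; 100% = mean luminescence of untreated control wells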
HUVEC prolif 384: human endothelial cell proliferation inhibition; viability, % at 10 µM (by protocol); hit rate 1.1% among 86,000; HUVEC proliferation, CellTiter-Glo luminescence, 72 h; hits give low values;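 active = viability at or below 30%; inactive = viability above 30%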;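 note: 100% = median luminescence of DMSO-only cell control wells on each plate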
Ecoli WT expand: growth inhibitors of E. coli BW25113 wild type. OD600 absorbance. growth inhibition, % at 100 µM. hit rate 0.15% among 98,000;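 active = growth inhibition above about 50% at one test dose, limit read from the data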;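 note: growth measured after 20 h incubation at 37 °C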
* hit, by the source's call; x = no result shown. Rows were chosen to be rich in hits. Some 6.4% of all compounds tested hit in one or more screens of this group.

SMILES	Lung fibro prol	Jurkat tox 60K	tolC growth inh	H69AR inhibit	HUVEC prolif 384	Ecoli WT expand
CCOC(=O)n1c(=O)n(Cc2ccc(Cl)c(Cl)c2)c2ccccc21	x	x	x	x	x	-11
C1CCN(c2nc(N3CCCC3)nc(N3CCNCC3)n2)C1	86	-9	-11	6.0*	90	-3
Cc1ccc(S(=O)(=O)c2nc(-c3ccc(F)cc3)oc2SCC(=O)NCC2CCCO2)cc1 (stereo not drawn)	62	x	-6	28*	71	-13
CCn1nc(C(=O)N[C@@H](CCSC)c2nc3ccccc3[nH]2)c2ccccc2c1=O	100	x	x	73	96	-2
COc1ccc(NC(=O)CSc2nc3ccccc3c(=O)n2-c2ccc3c(c2)OCO3)c(OC)c1	120	-9	10	9.4*	76	-6
Cc1ccc(S(=O)(=O)/N=C(\CN2CCCCC2)N2CCOCC2)cc1	99	-4	5	96	116	-11
CCC(C)(C)NC(=O)Cc1ccc(C)cc1	104	x	x	83	94	-1
Clc1cccc(Cl)c1COn1nnc2ccccc21	63	x	x	35*	41	0
O=C(Nc1ccc(-c2nc3ccccc3o2)cc1)c1cccnc1	105	x	x	83	108	-5
Cc1ccc(C(=O)NC(N2CCCC2)C(Cl)(Cl)Cl)cc1 (stereo not drawn)	x	x	x	x	x	-1
Cc1nn(CC(O)Cn2cnc3c2c(=O)n(C)c(=O)n3C)c(C)c1Br (stereo not drawn)	x	4	-4	x	x	0
CCCCCSc1nnc(-c2cc(Br)ccc2N)c(=O)[nH]1	102	4	100*	88	99	5
CCCCCn1c(CN2CCN(c3cc(Cl)ccc3C)CC2)nc2c1c(=O)[nH]c(=O)n2C	87	5	2	3.5*	28*	3
CCOc1ccc(S(=O)(=O)Nc2cc(OC)c(OC)cc2C(=O)O)cc1	x	x	x	x	x	-12
COc1ccc(C(c2sc3ncnn3c2O)N2CCN(c3ccccc3F)CC2)cc1OC (stereo not drawn)	93	-2	18	90	37	1
Cc1cccc(NS(=O)(=O)c2cccc3nsnc23)c1	91	x	x	88	91	7
CC(C)SC1=NC(C)(C)C=C(/C=C/c2c(Cl)cccc2Cl)N1	84	x	x	40	54	-7
CCC(=O)Nc1nonc1-c1nc2ccccc2n1Cc1cccc2ccccc12	51	x	x	24*	51	x
O=C(CCl)Nc1cc(-c2ccccc2)nn1-c1ccccc1	6.8*	x	x	1.2*	14*	1
CCc1ccc2[nH]c(=O)c(C3C(C#N)=C(N)Oc4c3ccc3cccnc43)cc2c1 (stereo not drawn)	70	x	x	0.8*	57	-3
O=C(CCn1c(=O)c2ccccc2n(CC(=O)NC2CCCC2)c1=O)NCCc1ccc(Cl)cc1	97	x	x	99	90	-4
COc1ccc(NS(=O)(=O)c2ccc(NS(=O)(=O)c3ccc(SC)cc3)cc2)c(OC)c1	101	x	x	55	85	-2
Cc1occc1C(=O)NNC(=S)Nc1ccccc1	x	x	x	x	x	2
C=CCOc1nc2c(c(=O)n(C)c(=O)n2C)n1Cc1ccccc1Cl	93	x	8	38*	94	-8
Cc1cc2n(n1)C(c1ccc3c(c1)OCO3)Nc1c(C)cccc1-2 (stereo not drawn)	91	-1	71*	96	93	0
SMILES	Lung fibro prol	Jurkat tox 60K	tolC growth inh	H69AR inhibit	HUVEC prolif 384	Ecoli WT expand
COCCn1c(SCC(=O)N2CCCc3ccccc32)nc2cccnc21	108	-4	-4	19*	87	7
COc1cc(OC)c(NC(=O)c2ccco2)cc1Cl	92	0	1	90	105	4
COc1ccc(S(=O)(=O)Nc2ccc(S(=O)(=O)N3CCCC3)cc2)cc1	102	x	x	90	99	0
CC(CN1CCCCC1)OC(=O)C(C)(c1ccccc1)c1ccccc1 (stereo not drawn)	90	x	x	80	89	-4
Cc1cccc(-n2ncc3c(N4CCC(C)CC4)ncnc32)c1	95	-1	94*	74	94	-2
CCSc1nnc(NC(=O)CCNS(=O)(=O)c2cc(Br)cnc2N)s1	95	4	14	39*	88	0
COc1ccc(N2CCN(C(=O)c3ccc(CS(=O)(=O)c4ccc(OC)cc4)o3)CC2)cc1	95	-3	-5	81	100	1
Cc1ccc(-c2c(C#N)c(N)nc3c2CCCC3)s1	x	x	x	x	x	-14
COc1cc(NC(=O)c2ccco2)c(OC)cc1NC(=O)Nc1ccc(Cl)cc1	109	-4	-2	11*	78	-16
CCOC(=O)c1cc2oc(C(c3nnnn3C3CCCCC3)N3CCOCC3)cc2[nH]1 (stereo not drawn)	94	x	7	9.8*	75	-8
CCC1CCCCN1S(=O)(=O)c1ccc(C(=O)Nc2nnc(-c3ccccc3Cl)o2)cc1 (stereo not drawn)	64	1	100*	20*	57	-2
C(=C1/CCCC2=C1Nc1ncnn1C2c1ccccc1)/c1ccccc1 (stereo not drawn)	4.1*	x	x	0.8*	13*	4
COc1cc(NS(=O)(=O)c2ccc(Br)cc2)c(OC)cc1NC(=O)c1ccco1	96	-3	76*	95	85	-6
CCCCCCSC1=C(C#N)C(c2ccc(O)cc2)CC(=O)N1 (stereo not drawn)	87	-2	28	47	75	-4
Cc1ccc(N2C(=O)CC(Sc3ncn[nH]3)C2=O)cc1C (stereo not drawn)	102	x	x	88	98	4
CC(=O)c1c(C)nc(-c2ccc3c(c2)OCO3)n1O	105	-4	-4	84	81	-3
CC(=O)c1ccc(-n2nncc2C(C)(C)C)cc1	93	x	-7	89	96	-2
CCCCCC(=O)Nc1ccccc1N1CCN(c2ccccc2)CC1	83	6	68*	98	126	-3
CC(=O)Nc1sc(NC(=O)c2ccccc2)nc1-c1cccs1	107	x	-11	55	97	-10
C/C(=N\NC(=O)c1cccc(Br)c1)c1cccc(NC(=O)c2ccc(C)o2)c1	x	x	x	x	x	-16
c1ccc(Nc2nc(-c3ccccn3)cs2)cc1	80	x	x	37*	71	28
O=C(/C=C/c1ccc(Cl)cc1)c1cccnc1	25*	x	x	38*	63	20
Nc1ccc(Nc2nc(-c3ccncc3)cs2)cc1	75	x	x	37*	71	7
COC(=O)CCSCc1cn2cc(Cl)ccc2n1	102	-2	-6	105	102	4
COc1cccc(CNc2nn[nH]n2)c1OC	90	2	-16	93	103	0
Cc1csc(=Nc2ccc(S(=O)(=O)N3CCOCC3)cc2)n1Cc1ccco1	95	17	9	90	107	-12
